In ChEMBL document CHEMBL1137789, “Synthesis, binding, and modeling studies of new cytisine derivatives, as ligands for neuronal nicotinic acetylcholine receptor subtypes” (J Med Chem, 2009):

Key:
Format in all cases: cell membranes
[1] = target: T1, Neuronal acetylcholine receptor; alpha4/beta2 (Rattus norvegicus, UniProt P09483+P12390); assay: Displacement of (+/-)-[3H]epibatidine from alpha4beta2 nicotinic acetylcholine receptor in rat brain cortex membrane homogenates
In short: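 Compounds (10 pM-10 mM) preincubated 30 min rt, then overnight at 4 °C with 0.005-0.1 nM final [³H]-epibatidine. Nonspecific: 100 nM epibatidine. Filtration, β counting. Ki by LIGAND fit of three independent experiments.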

[2] = target: Neuronal acetylcholine receptor subunit alpha-7 (Rattus norvegicus, UniProt Q05941); assay: Displacement of [125I]alpha-bungarotoxin from alpha7 nicotinic acetylcholine receptor in rat brain cortex membrane homogenates
Sequence of Neuronal acetylcholine receptor subunit alpha-7 (Q05941 whole entry): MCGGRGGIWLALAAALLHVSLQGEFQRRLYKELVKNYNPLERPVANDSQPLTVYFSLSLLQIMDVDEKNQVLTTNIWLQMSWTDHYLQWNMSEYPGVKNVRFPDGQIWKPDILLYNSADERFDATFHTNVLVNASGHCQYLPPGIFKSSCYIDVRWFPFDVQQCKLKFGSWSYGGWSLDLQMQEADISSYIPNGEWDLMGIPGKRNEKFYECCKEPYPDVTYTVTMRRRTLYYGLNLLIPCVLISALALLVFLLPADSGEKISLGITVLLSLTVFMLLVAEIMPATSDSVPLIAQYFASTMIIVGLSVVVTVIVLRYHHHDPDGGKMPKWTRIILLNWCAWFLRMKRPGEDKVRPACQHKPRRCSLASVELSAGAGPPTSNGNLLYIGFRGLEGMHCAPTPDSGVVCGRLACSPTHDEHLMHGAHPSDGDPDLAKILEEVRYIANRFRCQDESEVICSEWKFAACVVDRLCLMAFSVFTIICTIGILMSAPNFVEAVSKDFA
In short: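 Cortex membrane homogenates from 21-day-old rats in buffer A (Tris-HCl pH 7 with salts, PMSF). Compounds (10 pM-10 mM) preincubated 30 min at rt, then overnight at rt with 1 nM final [¹²⁵I]-α-bungarotoxin. Nonspecific: 1 μM unlabeled α-bungarotoxin. Filtration, γ counting. Ki fitted by LIGAND from three independent competition experiments; no inhibition up to 200 μM taken as Ki >100 μM.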

[3] = target: T1, Neuronal acetylcholine receptor; alpha4/beta2; assay: Displacement of [3H]cytisine from alpha4beta2 nicotinic acetylcholine receptor in rat brain cortex membrane homogenates

T1 sequence (P09483 whole entry): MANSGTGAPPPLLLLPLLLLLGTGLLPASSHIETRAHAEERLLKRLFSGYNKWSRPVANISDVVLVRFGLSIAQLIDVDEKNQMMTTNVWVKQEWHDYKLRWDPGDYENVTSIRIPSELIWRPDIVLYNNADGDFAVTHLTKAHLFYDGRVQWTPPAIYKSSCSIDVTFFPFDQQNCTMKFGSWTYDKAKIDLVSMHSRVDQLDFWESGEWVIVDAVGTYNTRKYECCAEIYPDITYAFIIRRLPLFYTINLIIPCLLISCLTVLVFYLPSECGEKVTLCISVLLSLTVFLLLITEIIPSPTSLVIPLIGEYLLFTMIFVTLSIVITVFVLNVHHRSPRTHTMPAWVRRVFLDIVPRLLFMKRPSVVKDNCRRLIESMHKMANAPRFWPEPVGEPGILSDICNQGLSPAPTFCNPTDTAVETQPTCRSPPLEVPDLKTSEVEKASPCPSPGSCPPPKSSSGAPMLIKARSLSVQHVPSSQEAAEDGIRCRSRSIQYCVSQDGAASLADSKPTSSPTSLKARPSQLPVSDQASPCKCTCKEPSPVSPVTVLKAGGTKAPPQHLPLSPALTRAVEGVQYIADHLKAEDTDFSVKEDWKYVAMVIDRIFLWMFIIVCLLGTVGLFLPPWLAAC
T1 sequence (P12390 whole entry): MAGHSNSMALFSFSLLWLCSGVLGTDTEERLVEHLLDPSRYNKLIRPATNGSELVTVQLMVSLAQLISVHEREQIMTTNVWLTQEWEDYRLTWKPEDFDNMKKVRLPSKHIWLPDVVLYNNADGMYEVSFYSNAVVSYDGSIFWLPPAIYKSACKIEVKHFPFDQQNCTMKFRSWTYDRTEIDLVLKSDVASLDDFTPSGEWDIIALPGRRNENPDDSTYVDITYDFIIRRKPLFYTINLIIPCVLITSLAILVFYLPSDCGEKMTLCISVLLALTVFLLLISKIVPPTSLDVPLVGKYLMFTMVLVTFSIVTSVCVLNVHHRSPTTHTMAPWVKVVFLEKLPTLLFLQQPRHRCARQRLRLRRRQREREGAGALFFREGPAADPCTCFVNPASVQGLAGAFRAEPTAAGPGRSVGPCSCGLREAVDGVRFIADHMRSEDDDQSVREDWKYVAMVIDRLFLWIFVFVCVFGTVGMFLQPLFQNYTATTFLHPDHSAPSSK

Compound | Ki [1] [nM] | Ki [2] [nM] | Ki [3] [nM]
CC(=O)CCN1C[C@@H]2C[C@H](C1)c1cccc(=O)n1C2 | 8.7 | 1240 | 3.2
Cc1ccc(CCCN2C[C@@H]3C[C@H](C2)c2cccc(=O)n2C3)cc1 | 7200 | > 50000 | –
O=C(CCCN1C[C@@H]2C[C@H](C1)c1cccc(=O)n1C2)c1ccc(F)cc1 | 965 | > 50000 | 670
NC(=O)CCN1C[C@@H]2C[C@H](C1)c1cccc(=O)n1C2 | 35 | 3600 | –
CC(=O)CCCN1C[C@@H]2C[C@H](C1)c1cccc(=O)n1C2 | 757 | > 50000 | –
O=c1cccc2n1C[C@H]1C[C@@H]2CN(Cc2cccnc2)C1 | 6600 | > 100000 | –
O=c1cccc2n1C[C@H]1C[C@@H]2CN(CCc2ccccc2)C1 | 28 | 25000 | 78
O=c1cccc2n1C[C@H]1C[C@@H]2CN(CCc2ccccn2)C1 | 941 | > 100000 | –
O=c1cccc2n1C[C@H]1C[C@@H]2CN(CCCCc2ccc(F)cc2)C1 | 13000 | > 50000 | –
O=c1cccc2n1C[C@H]1C[C@@H]2CN(CCCc2cccnc2)C1 | 744 | > 100000 | –
O=c1cccc2n1C[C@H]1C[C@@H]2CN(CCCCc2ccccc2)C1 | 3900 | – | 2220
O=c1cccc2n1C[C@H]1C[C@@H]2CN(CCCc2ccccc2)C1 | 63 | 13000 | 42
O=C(CN1C[C@@H]2C[C@H](C1)c1cccc(=O)n1C2)c1ccccc1 | 17 | 2250 | –
O=C(CCN1C[C@@H]2C[C@H](C1)c1cccc(=O)n1C2)c1ccccc1 | 2.6 | 550 | 7.2
O=C(CCN1C[C@@H]2C[C@H](C1)c1cccc(=O)n1C2)c1ccc(F)cc1 | 5.3 | 433 | 13
Cc1ccc(CCN2C[C@@H]3C[C@H](C2)c2cccc(=O)n2C3)cc1 | 727 | > 50000 | –
O=c1cccc2n1C[C@H]1C[C@@H]2CN(Cc2ccccc2)C1 | 850 | > 50000 | 1000
NC(=O)CN1C[C@@H]2C[C@H](C1)c1cccc(=O)n1C2 | 7300 | > 50000 | –
CCCCCN1C[C@@H]2C[C@H](C1)c1cccc(=O)n1C2 | 332 | 39700 | 43.5
O=C(CCCN1C[C@@H]2C[C@H](C1)c1cccc(=O)n1C2)c1ccccc1 | 816 | > 50000 | –
O=c1cccc2n1C[C@H]1C[C@@H]2CN(Cc2ccncc2)C1 | 675 | > 100000 | –
O=c1cccc2n1C[C@H]1C[C@@H]2CN(Cc2ccc(F)cc2)C1 | 330 | 78700 | 183
O=c1cccc2n1C[C@H]1C[C@@H]2CN(CCc2ccc(F)cc2)C1 | 1300 | > 50000 | –
O=c1cccc2n1C[C@H]1C[C@@H]2CN(CCc2ccncc2)C1 | 7.2 | 4200 | –
O=c1cccc2n1C[C@H]1C[C@@H]2CN(CCCc2ccc(F)cc2)C1 | 5000 | > 50000 | 611
O=C(CN1C[C@@H]2C[C@H](C1)c1cccc(=O)n1C2)c1ccc(F)cc1 | 409 | – | 172
O=c1cccc2n1C[C@@H]1CNC[C@H]2C1 [CYTISINICLINE] | 0.48 | 331 | 0.34
